From PubChem BioAssay
The list is not random: actives were taken first. Their share in the collection is about 4.6%.
OX1R antag-1: OX1R (human) antagonism. 1.8% of 330,000 active. OX1R-expressing cells, FRET antagonist read-out. O43613. inhibition, % at 6.6 µM; in the data active means inhibition mostly above about 38%, no sharp cut-off; inactive means mostly below about 40%;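 further: 0% = agonist challenge alone and 100% = reference antagonist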
Target sequence (O43613 whole entry, looked up): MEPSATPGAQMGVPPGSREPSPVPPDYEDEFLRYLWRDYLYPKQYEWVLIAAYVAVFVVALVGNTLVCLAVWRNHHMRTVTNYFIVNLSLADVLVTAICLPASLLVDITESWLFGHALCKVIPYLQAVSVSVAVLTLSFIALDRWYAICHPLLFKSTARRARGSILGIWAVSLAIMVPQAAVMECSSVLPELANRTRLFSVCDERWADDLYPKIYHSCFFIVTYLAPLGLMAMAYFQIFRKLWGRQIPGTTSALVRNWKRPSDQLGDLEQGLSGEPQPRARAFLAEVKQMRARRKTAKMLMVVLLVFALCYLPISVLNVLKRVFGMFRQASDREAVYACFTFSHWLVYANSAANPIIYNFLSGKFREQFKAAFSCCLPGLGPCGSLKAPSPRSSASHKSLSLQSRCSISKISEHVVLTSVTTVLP
OX1R antag-2: antagonists of human orexin 1 receptor. O43613. CHO/OX1R cells, Fluo-8 calcium fluorescence, orexin A. inhibition, % at 5 µM. 0.43% of 330,000 active. AID 434989;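 active means inhibition above its plate's threshold, mean inhibition of all tested compounds on the plate plus 3 SD, cut at about 37% in these data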;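 further: 0% = orexin A challenge wells and 100% = SB-334867-A antagonist wells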
CHO parental Ca: counter-screen for OX1R antagonists: effect in parental CHO cells; parental CHO-K1, ATP-induced calcium, Fluo-8 fluorescence; inhibition, % at 5.6 µM; 0.63% of 330,000 active; AID 463079;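 active means inhibition above that plate's mean sample inhibition plus 3 SD, cut at about 26% in these data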;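 further: 0% = ATP-challenged DMSO wells and 100% = DMSO wells without ATP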
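Measured by: calcium-sensitive Fluo-8 fluorescence / Test system: CHO parental line / Controls: ATP-challenged DMSO wells low, unchallenged DMSO wells high / Measure: % inhibition / Compound: single nominal dose of 5.6 µM per compound / Replicates: single well per compound, no replicates / Reagent: ATP as calcium-mobilizing challenge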
TAAR1 ag: agonists of human TAAR1. activation, % at 3 µM. Q96RJ0. 0.99% of 360,000 active. AID 624467. CHO RD-HGA16 TAAR1, Fluo-8 calcium fluorescence; vehicle wells 0%, saturating PEA agonist 100%;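 active means activation above the mean activation of all test compounds in the run plus 3 SD, cut at about 38% in these data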
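System: CHO-derived RD-HGA16 cells with stable Gα16 and human TAAR1 / Times: 17-24 h plating, Fluo-8 75 min 37 °C, 30 min RT / Technique: calcium-sensitive Fluo-8 signal, excitation 470-495, emission 515-575 nm / Measure: % activation relative to PEA EC100 response / Benchmarks: DMSO and PEA EC100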
GPR7 antagonist: blocks human GPR7 receptor signaling. GPR7-expressing cells, fluorescence antagonist assay. inhibition, % at 4.4 µM. P48145. 1.1% of 290,000 active; in the data active means inhibition above about 16%, passing the limit was not always enough;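 further: cells stimulated with the agonist NPW; 0% = agonist with vehicle and 100% = vehicle without agonist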
TAAR1 antagonist: antagonists of human TAAR1; 1.5% of 360,000 active; AID 624466; CHO RD-HGA16 TAAR1, Fluo-8 calcium fluorescence, antagonist; inhibition, % at 3 µM; Q96RJ0;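 active means inhibition above a per-plate cutoff, the mean inhibition of test compounds on that plate plus 3 SD, cut at about 49% in these data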;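 further: 0% = DMSO plus EC80 beta-PEA response and 100% = DMSO alone without agonist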
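Assay system: CHO-derived RD-HGA16 cells stably expressing human TAAR1 plus Gα16. Timing: 140 s kinetic read after compound, 140 s after agonist. Technique: kinetic Fluo-8 calcium fluorescence measurement. Measure: % inhibition of agonist calcium response.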
* marks the source's active call; other numbers are inactive results; x = no result shown.

SMILES	OX1R antag-1	OX1R antag-2	CHO parental Ca	TAAR1 ag	GPR7 antagonist	TAAR1 antagonist
CCOc1ccc(NC(=O)Cn2sc3nc(C)cc(C)c3c2=O)cc1	5.5	51.9*	46.1*	x	-10.4	x
CCOC(=O)C1=CCN(S(=O)(=O)c2ccccc2Br)C1c1ccc(Cl)cc1 (configuration not stated)	x	x	x	1.2	x	28.1
C=CC[C@@H](CC(=O)N[C@@H](CO)Cc1ccccc1)C(=O)NC[C@@H](OC(=O)[C@@H](CC=C)Cc1ccc(F)cc1)c1ccccc1	3.3	-12.0	-5.4	11.2	x	6.1
Cc1n[nH]c(=S)n1/N=C/c1ccc(-c2ccccc2[N+](=O)[O-])o1	68.1*	-20.3	-9.7	8.7	-1.3	4.3
CCN(CC)C(c1ccc(C)cc1)c1nnnn1C1CCCCC1 (configuration not stated)	24.8	-37.0	26.3*	-1.1	-1.9	10.9
O=C1c2c(O)cccc2Cc2cccc(O)c21	10.9	6.6	4.4	-1.9	x	103.6*
NC(=O)NOCc1ccc(Cl)cc1Cl	8.2	7.6	-11.2	0.3	-5.0	-18.1
Oc1ccc(C2=NN(c3ccccc3)C(c3ccc(F)cc3)C2)cc1 (configuration not stated)	16.8	5.4	57.5*	1.8	-17.8	-0.8
CCc1nc2ccccc2n(CC)c1=O	21.4	-14.1	2.3	-0.7	-11.5	-10.7
CC(=O)Oc1ccc(Nc2ccccc2)cc1	49.7*	-7.5	-1.2	9.7	3.2	-16.7
CC(C)c1ccc(CC(=O)N2CCC2(C)C(=O)Nc2ccc3c(c2)OCCO3)cc1 (configuration not stated)	x	x	x	-1.2	x	4.4
Cc1nc2c(OCc3cc(Cl)cc(Cl)c3)cccn2c1N(C)C(=O)CCC1CCCC1	x	x	x	-1.3	x	31.9
Nc1nc2c(ncn2[C@@H]2O[C@H](CNCc3cnc(N4CCOCC4)nc3)[C@@H](O)[C@H]2O)c(=O)[nH]1	x	x	x	0.5	x	9.1
Nc1nonc1-n1nnc(C(=O)N/N=C/c2cccnc2)c1CSc1ccc(Cl)cc1	47.5*	19.9	-0.4	20.4	-13.0	56.3*
CCCCCCCn1c2c(c(=N)c3c1CCC3)CCCC2	x	x	x	11.9	62.2*	11.6
CCOc1ccc(Nc2nc(Cc3nnc(SCC(=O)c4ccc(C)c(C)c4)o3)cs2)cc1	55.8	7.0	29.0*	1.1	-1.9	29.0
Cc1ccc(Nc2nc(-c3cccnc3)cs2)cc1C	57.8*	-39.0	-32.1	2.5	-13.3	-7.0
C=C(C(=O)c1ccccc1)C(c1ccccc1)C(C)C(=O)c1ccccc1 (configuration not stated)	16.0	-22.5	41.5*	0.6	-16.0	0.0
CN(C)CCCN(C(=O)COc1ccc(Cl)cc1)c1nc2ccc(F)cc2s1	8.3	-18.7	-2.4	40.8*	0.4	5.0
COC(=O)[C@]12C[C@H](CC(=O)N3CCC(c4ccccc4)CC3)C(=O)N(CCc3ccc(OC)c(OC)c3)C1=C[C@H](C(C)(C)C)O[C@@H]2C	x	x	x	-1.3	x	-19.9
COc1ccc(OC)c(NS(=O)(=O)c2ccc(Br)s2)c1	33.4	-2.7	38.3*	x	-1.4	x
COc1ccc(NC(=O)CSc2ccc3c4c(cccc24)C(=O)c2ccccc2-3)cc1	0.7	2.6	4.3	19.5	-5.0	37.1
Cc1cc(Br)cn2c(CC(C)(C)C)c(-c3cccc(Cl)c3)nc12	x	x	x	1.3	x	-13.5
O=C(Nc1cccc2ccccc12)OC[C@@H]1CSCCS(=O)(=O)N1	x	x	x	4.7	x	-14.3
CCOC(=O)c1c(C)[nH]c(C)c1S(=O)(=O)NCc1ccccc1C	49.8*	13.2	1.7	-0.2	-9.3	-14.1
COc1ccc([C@H]2C[C@@H](n3cc(C4CC4)nn3)[C@H](O)CN2CC2CCCCC2)cc1	x	x	x	-2.1	x	-5.9
COC(=O)CCNS(=O)(=O)c1ccc2nsnc2c1	62.8*	-13.4	-5.4	2.6	x	6.5
CCOc1ccc(-c2noc([C@@H]3O[C@H](CO)[C@@H](O)[C@H]3O)n2)cc1	x	x	x	2.6	x	-3.5
